Our source for the inhibition values is PubChem BioAssay AID588487 (The Scripps Research Institute Molecular Screening Center, 2011).

The source made the active and inactive calls.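 Rule for the calls: active = inhibition of at least 50% against any of four protein arginine deiminase enzymes; inactive = the rest.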

Test in all cases: PAD isozyme probe labeling blockade – biochemical, fluorescence, gel-based ABPP, HTS hits, orthogonal assay for PAD4 inhibitor project, late-stage follow-up (AID 588487)
For assay [1], the target named is Protein-arginine deiminase type-4 (Homo sapiens) (UniProt Q9UM07). The conditions noted are these: recombinant PAD1-4, gel-based ABPP, RFA probe fluorescence; PAD4; at 10 µM; stronger effect = higher value. In outline: (§1)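 Material: recombinant PAD1, PAD2, PAD3 or PAD4; Quantity: PAD enzyme 10 µM; Also added: RFA fluorescent probe at 1 µM; Dosing: one 10 µM dose per compound; Timing: 15 min compound pre-incubation plus 30 min probe step, 37 °C; Detection: in-gel fluorescence scan of probe-labeled PAD band after SDS-PAGE.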

The target in assay [2] is Protein-arginine deiminase type-1 (Homo sapiens) (UniProt Q9ULC6). The settings on record: recombinant PAD1-4, gel-based ABPP, RFA probe fluorescence; PAD1; at 10 µM; stronger effect = higher value. A digest of the protocol:
as §1

The target of assay [3] is Protein-arginine deiminase type-3 (Homo sapiens) (UniProt Q9ULW8). The settings on record: recombinant PAD1-4, gel-based ABPP, RFA probe fluorescence; PAD3; at 10 µM; stronger effect = higher value. A digest of the protocol: as §1
Assay [4] addresses Protein-arginine deiminase type-2 (Homo sapiens) (UniProt Q9Y2J8). The conditions noted are these: recombinant PAD1-4, gel-based ABPP, RFA probe fluorescence; PAD2; at 10 µM; stronger effect = higher value. A digest of the protocol: as §1

Chain of Protein-arginine deiminase type-2 (Homo sapiens) (Q9Y2J8 whole entry, looked up): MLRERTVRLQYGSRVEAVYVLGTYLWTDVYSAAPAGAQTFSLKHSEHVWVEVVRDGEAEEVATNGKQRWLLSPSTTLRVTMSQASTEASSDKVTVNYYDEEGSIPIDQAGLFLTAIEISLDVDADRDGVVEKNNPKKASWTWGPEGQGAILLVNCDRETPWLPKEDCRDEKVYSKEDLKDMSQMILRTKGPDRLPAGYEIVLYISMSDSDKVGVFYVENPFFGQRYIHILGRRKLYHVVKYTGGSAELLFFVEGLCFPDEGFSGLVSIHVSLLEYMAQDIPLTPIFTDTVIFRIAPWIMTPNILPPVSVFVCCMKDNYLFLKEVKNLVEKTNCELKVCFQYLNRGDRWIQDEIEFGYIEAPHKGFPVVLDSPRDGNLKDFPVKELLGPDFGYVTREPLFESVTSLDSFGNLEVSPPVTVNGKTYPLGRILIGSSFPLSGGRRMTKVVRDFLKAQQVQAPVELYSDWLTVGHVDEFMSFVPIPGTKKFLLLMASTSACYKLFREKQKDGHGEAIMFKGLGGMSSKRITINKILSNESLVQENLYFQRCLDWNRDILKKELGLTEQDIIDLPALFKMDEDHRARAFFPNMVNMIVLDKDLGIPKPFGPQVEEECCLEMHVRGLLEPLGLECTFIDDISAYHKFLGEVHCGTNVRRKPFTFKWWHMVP
Chain of Protein-arginine deiminase type-1 (Homo sapiens) (Q9ULC6 whole entry, looked up): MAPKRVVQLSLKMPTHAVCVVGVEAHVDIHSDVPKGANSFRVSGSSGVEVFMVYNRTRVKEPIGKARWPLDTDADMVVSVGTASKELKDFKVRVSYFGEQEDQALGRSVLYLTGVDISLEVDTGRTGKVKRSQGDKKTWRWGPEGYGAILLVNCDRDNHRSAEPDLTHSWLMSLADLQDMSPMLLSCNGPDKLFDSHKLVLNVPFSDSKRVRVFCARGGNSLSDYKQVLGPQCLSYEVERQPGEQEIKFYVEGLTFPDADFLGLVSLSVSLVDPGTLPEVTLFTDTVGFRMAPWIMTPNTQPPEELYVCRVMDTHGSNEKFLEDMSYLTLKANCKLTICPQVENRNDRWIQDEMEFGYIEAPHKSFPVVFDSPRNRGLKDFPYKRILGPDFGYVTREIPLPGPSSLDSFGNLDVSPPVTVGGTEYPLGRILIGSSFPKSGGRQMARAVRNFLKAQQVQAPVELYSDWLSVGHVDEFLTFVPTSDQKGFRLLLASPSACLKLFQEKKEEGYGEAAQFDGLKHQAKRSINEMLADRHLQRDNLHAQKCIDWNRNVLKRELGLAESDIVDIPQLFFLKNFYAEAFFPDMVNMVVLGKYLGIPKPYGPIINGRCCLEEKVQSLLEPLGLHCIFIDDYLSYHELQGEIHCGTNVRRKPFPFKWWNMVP
Chain of Protein-arginine deiminase type-4 (Homo sapiens) (Q9UM07 whole entry, looked up): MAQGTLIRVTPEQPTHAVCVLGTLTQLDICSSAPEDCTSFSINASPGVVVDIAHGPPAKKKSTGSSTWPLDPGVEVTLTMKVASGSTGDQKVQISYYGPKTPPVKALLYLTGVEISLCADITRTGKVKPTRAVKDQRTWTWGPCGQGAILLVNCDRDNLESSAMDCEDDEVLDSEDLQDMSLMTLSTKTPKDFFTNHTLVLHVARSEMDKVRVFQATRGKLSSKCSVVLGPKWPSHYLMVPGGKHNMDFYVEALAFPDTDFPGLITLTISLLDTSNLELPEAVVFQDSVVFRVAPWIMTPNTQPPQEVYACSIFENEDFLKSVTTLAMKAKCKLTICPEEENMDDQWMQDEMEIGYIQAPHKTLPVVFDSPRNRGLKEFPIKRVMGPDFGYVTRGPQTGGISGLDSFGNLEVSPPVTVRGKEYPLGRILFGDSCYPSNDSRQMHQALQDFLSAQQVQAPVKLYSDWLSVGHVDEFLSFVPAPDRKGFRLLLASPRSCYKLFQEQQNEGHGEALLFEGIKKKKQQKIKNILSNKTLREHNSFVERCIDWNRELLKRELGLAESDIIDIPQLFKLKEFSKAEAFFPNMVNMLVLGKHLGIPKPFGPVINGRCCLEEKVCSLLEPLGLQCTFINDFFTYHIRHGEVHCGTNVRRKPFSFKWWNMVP
Chain of Protein-arginine deiminase type-3 (Homo sapiens) (Q9ULW8 whole entry, looked up): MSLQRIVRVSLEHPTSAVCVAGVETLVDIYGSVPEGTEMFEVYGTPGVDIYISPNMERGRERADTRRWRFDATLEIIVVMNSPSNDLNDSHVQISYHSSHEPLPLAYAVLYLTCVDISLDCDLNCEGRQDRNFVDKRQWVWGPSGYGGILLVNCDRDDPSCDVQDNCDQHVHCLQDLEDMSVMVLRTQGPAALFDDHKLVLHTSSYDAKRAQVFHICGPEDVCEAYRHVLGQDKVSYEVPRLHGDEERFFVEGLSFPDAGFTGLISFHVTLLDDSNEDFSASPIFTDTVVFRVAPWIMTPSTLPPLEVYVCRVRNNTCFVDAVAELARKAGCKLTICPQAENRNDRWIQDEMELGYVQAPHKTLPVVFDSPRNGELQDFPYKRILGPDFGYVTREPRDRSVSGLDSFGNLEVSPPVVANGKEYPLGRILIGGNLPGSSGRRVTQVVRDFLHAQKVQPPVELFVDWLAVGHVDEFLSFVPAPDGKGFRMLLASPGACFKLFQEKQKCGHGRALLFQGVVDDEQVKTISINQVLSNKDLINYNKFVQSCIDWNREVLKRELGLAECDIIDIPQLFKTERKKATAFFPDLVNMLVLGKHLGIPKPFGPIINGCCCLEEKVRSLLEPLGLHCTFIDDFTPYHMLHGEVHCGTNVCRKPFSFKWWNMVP

The inhibition is the drop in the measured response relative to a control, in per cent. As for `O=C(O)CCC(=O)Nc1ccc(SSc2ccc(NC(=O)CCC(=O)O)cc2)cc1`, the inhibition in assay [1] was 45% (inactive); in assay [2] it was 35% (inactive); in assay [3] it was 34% (inactive); in assay [4], 40% (inactive).

In the case of `c1ccc(CCn2c3ccccc3c3nnc(SCc4ccc5nonc5c4)nc32)cc1`, the inhibition was 31% (inactive) in assay [1], 18% (inactive) in assay [2], 21% (inactive) in assay [3] and 14% (inactive) in assay [4].

On to `Cn1c(SCC(=O)N/N=C/C=C/c2ccco2)nc2ccccc21`, for which the inhibition in assay [1] was 38% (inactive); in assay [2], 14% (inactive); in assay [3] it was -13% (inactive); in assay [4] it was 41% (inactive).

Regarding `O=c1cc(-c2ccc(Cl)cc2)[nH][nH]1`, the inhibition was 41% (inactive) in assay [1], 33% (inactive) in assay [2], -44% (inactive) in assay [3] and 62% in assay [4].

As to `CCOc1nc(Nc2ccc(OC)cc2OC)nc(OCC)n1`, the inhibition in assay [1] is 20% (inactive); in assay [2], 37% (inactive); in assay [3], 46% (inactive); in assay [4], 62%.

For the molecule `COc1ccc(OC)c(C2C(C#N)=C(N)Oc3c2c(C)nn3-c2ccc(C)cc2)c1` (centres undefined), the inhibition in assay [1] is 31% (inactive); in assay [2], 22% (inactive); in assay [3], -37% (inactive); in assay [4], 18% (inactive).

Consider `COc1ccc(-c2cc(=O)[nH][nH]2)cc1`, for which the inhibition in assay [1] is 35% (inactive); in assay [2], 58%; in assay [3], 32% (inactive); in assay [4], 53%.

Consider `O=[N+]([O-])c1ccc2nc(-c3ccccc3)n(OCc3ccc(Cl)cc3)c2c1`, for which the inhibition in assay [1] is -3% (inactive); in assay [2], 3% (inactive); in assay [3], 36% (inactive); in assay [4], 36% (inactive).

Consider `O=c1cc(-c2ccc(Cl)c(Cl)c2)[nH][nH]1`, for which the inhibition in assay [1] was 42% (inactive); in assay [2], 27% (inactive); in assay [3], 41% (inactive); in assay [4], 51%.

As for `O=C(O)CCC(=O)c1ccc(-c2ccccc2)cc1`, the inhibition in assay [1] is -51% (inactive); in assay [2] it was 16% (inactive); in assay [3], 24% (inactive); in assay [4], -45% (inactive).

As to `COc1cccc(C2=CC(c3ccc(OC)c(OC)c3)NC(=S)N2)c1` (centres undefined), the inhibition is -9% (inactive) in assay [1], -9% (inactive) in assay [2], -3% (inactive) in assay [3] and 14% (inactive) in assay [4].

With `Cc1cc(C)c(C)c(S(=O)(=O)N2CCC(C(=O)N3CCCC3)CC2)c1C`, the inhibition in assay [1] was 39% (inactive); in assay [2], -32% (inactive); in assay [3], 22% (inactive); in assay [4] it was -43% (inactive).

In the case of `Cc1cc2ncn(-c3ncccc3[N+](=O)[O-])c2cc1C`, the inhibition is 29% (inactive) in assay [1], 46% (inactive) in assay [2], -25% (inactive) in assay [3] and 25% (inactive) in assay [4].

`COc1ccc(CCNC(=O)c2c[nH]c3ccc(F)cc3c2=O)cc1OC`: the inhibition is 33% (inactive) in assay [1], -15% (inactive) in assay [2], 23% (inactive) in assay [3] and 35% (inactive) in assay [4].

On to `O=c1cc(-c2ccc(Br)cc2)[nH][nH]1`, for which the inhibition in assay [1] was 51%; in assay [2], 6% (inactive); in assay [3] it was 20% (inactive); in assay [4], -6% (inactive).

Take `CN(C)CCCNc1cn[nH]c(=O)c1Cl`: the inhibition in assay [1] was 41% (inactive); in assay [2], 33% (inactive); in assay [3], -58% (inactive); in assay [4] it was 61%.

As to `Cc1cc(-c2nnc(SCC(=O)Nc3ccc(F)c(F)c3)n2N)n[nH]1`, the inhibition in assay [1] was 51%; in assay [2] it was 43% (inactive); in assay [3] it was -20% (inactive); in assay [4] it was 62%.

As for `Cc1cc(C)c(C#N)c(Sc2ccccc2N)n1`, the inhibition is 6% (inactive) in assay [1], 36% (inactive) in assay [2], 5% (inactive) in assay [3] and 38% (inactive) in assay [4].

`Cn1c(=O)c2c(ncn2CC(=O)Nc2nc(-c3ccccc3Cl)cs2)n(C)c1=O`: the inhibition in assay [1] is 80%; in assay [2], 0% (inactive); in assay [3], -19% (inactive); in assay [4], 25% (inactive).

Turning to `O=C(COc1ccccc1F)N1CCN(S(=O)(=O)/C=C/c2ccccc2)CC1`, the inhibition in assay [1] is 42% (inactive); in assay [2], -10% (inactive); in assay [3] it was 3% (inactive); in assay [4] it was 25% (inactive).

Regarding `CCN(CC)S(=O)(=O)c1ccc(C)c(NS(=O)(=O)c2cc(/C=C/C(=O)O)cc(OC)c2OC)c1`, the inhibition in assay [1] is 40% (inactive); in assay [2], 9% (inactive); in assay [3], 33% (inactive); in assay [4], 40% (inactive).

`CC(=O)N(Cc1cc(=O)[nH]c2ccccc12)c1cccc(C)c1`: the inhibition was -7% (inactive) in assay [1], 58% in assay [2], 39% (inactive) in assay [3] and 19% (inactive) in assay [4].

In the case of `CN(C)CCN(Cc1ccccc1)c1ccccn1`, the inhibition was 65% in assay [1], 13% (inactive) in assay [2], -7% (inactive) in assay [3] and 46% (inactive) in assay [4].

For the molecule `Cn1c(SCC(=O)Nc2ccc(Br)cn2)nnc1C1CC1`, the inhibition in assay [1] was 15% (inactive); in assay [2], 17% (inactive); in assay [3], -19% (inactive); in assay [4], 19% (inactive).

With `COc1ccc(-c2noc3c2-c2nc(-c4ccc(Br)cc4)sc2CC3)cc1`, the inhibition is 47% (inactive) in assay [1], 33% (inactive) in assay [2], -23% (inactive) in assay [3] and 32% (inactive) in assay [4].

Take `Cc1cc(C)cc(NC(=S)/C(=C(\[O-])c2ccc(Cl)s2)[n+]2cccc(C)c2)c1`: the inhibition was -8% (inactive) in assay [1], -1% (inactive) in assay [2], 28% (inactive) in assay [3] and 50% in assay [4].

Consider `Cc1ccc(-c2nc3sc(C#N)c(N)n3c(=O)c2C#N)cc1`, for which the inhibition in assay [1] is 38% (inactive); in assay [2] it was 32% (inactive); in assay [3], 31% (inactive); in assay [4] it was 16% (inactive).

Consider `COc1ccc(S(=O)(=O)Nc2ccccc2C)cc1`, for which the inhibition in assay [1] was 57%; in assay [2], 23% (inactive); in assay [3] it was -13% (inactive); in assay [4], 57%.

Turning to `O=C1CC(c2cccnc2)=NN1c1ccccc1`, the inhibition in assay [1] is 4% (inactive); in assay [2] it was 37% (inactive); in assay [3] it was 34% (inactive); in assay [4], 34% (inactive).

For `COc1ccc(C2=CC(c3ccc(OC)c(OC)c3)NC(=S)N2)cc1` (centres undefined), the inhibition is -50% (inactive) in assay [1], 37% (inactive) in assay [2], 36% (inactive) in assay [3] and -9% (inactive) in assay [4].

On to `Cc1ccc(CNC(=O)c2ccc(C)c(S(=O)(=O)N3CCCCC3)c2)cc1`, for which the inhibition in assay [1] is 19% (inactive); in assay [2] it was 21% (inactive); in assay [3], 31% (inactive); in assay [4], 67%.

`COc1cccc2cc(C(=O)NC3CC(C)(C)NC(C)(C)C3)c(=O)oc12`: the inhibition is 31% (inactive) in assay [1], 15% (inactive) in assay [2], 66% in assay [3] and 7% (inactive) in assay [4].

On to `COc1ccc(-c2nc(C(=O)NCCCN3CCOCC3)cc3c2[nH]c2ccccc23)cc1OC`, for which the inhibition in assay [1] is 10% (inactive); in assay [2], 30% (inactive); in assay [3] it was -12% (inactive); in assay [4] it was 18% (inactive).

As to `CCOc1c(Br)cc(/C=C2\C(=O)N(CCC#N)N=C2C)cc1OC`, the inhibition in assay [1] is 52%; in assay [2] it was 45% (inactive); in assay [3], 15% (inactive); in assay [4], 25% (inactive).

For the molecule `CN(C)C(CNC(=O)c1cc2ccccc2o1)c1ccco1` (centres undefined), the inhibition in assay [1] was 24% (inactive); in assay [2], 11% (inactive); in assay [3] it was 35% (inactive); in assay [4], 46% (inactive).

With `Cc1oc2c(C)c(O)ccc2c(=O)c1-c1ccc2ccccc2n1`, the inhibition in assay [1] is 1% (inactive); in assay [2], -33% (inactive); in assay [3], 42% (inactive); in assay [4], 50%.
